KCC2 mod = KCC2 (human) Cl- transport modulation; KCC2 cells, thallium flux FluoZin-2 fluorescence; B-score of Tl+ flux slope (higher = more flux/activation; lower = inhibition) at 10 µM; hit rate 2.2% among 190,000; AID 1456;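 active = thallium flux slope and its plate-corrected score both differing from the plate sample mean at a set confidence after two filtering rounds, in either direction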;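 note: slope of fluorescence scaled to starting intensity during 10 to 20 s after thallium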
ROMK primary = modulators of human ROMK potassium channel; B-score at 10 µM; Tet-inducible ROMK, thallium flux fluorescence; actives lie on both sides; AID 1918; P48048; hit rate 2% among 130,000;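 active = signal ratio slope over the read window, or its plate-corrected B-score, at least 3 SD from the plate mean, either direction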;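 note: B-score of the F/F0 ratio slope over 7 to 12 s after thallium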
Calpain2 inh = blocks pig calpain II enzyme activity | purified calpain II, fluorogenic peptide substrate, 30 min | inhibition, % at 16 µM | hit rate 0.37% among 220,000;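 active = inhibition above about 50%, limit read from the data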
PKD1 kinase inh = inhibitors of human PKD1 kinase | Q15139 | PKD1 kinase fluorescence polarization assay | inhibition, % (no concentration beside the values) | hit rate 0.056% among 200,000 | AID 797; in the data active = inhibition above about 50%
Arbovirus anti = antivirals against arbovirus infection | arbovirus infection cell-based antiviral screen | inhibition, % at 10 µM | hit rate 0.37% among 200,000; in the data active = inhibition above about 30%
Mdm2 ligase inh = blocks human Mdm2 ubiquitin ligase activity; Q00987; hit rate 0.11% among 210,000; signal enhancement, % at 5 µM; cell-based MDM2 ubiquitination luciferase reporter, 2 h; 0 = plate control, 100 = twice control, blank-subtracted;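 active = signal enhancement of 30% or more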;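 note: luminescence tracks abundance of the self-degrading MDM2-luciferase fusion protein; higher signal means inhibition of MDM2 E3 ligase activity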
Target sequence (Q00987 whole entry, looked up, the tested form may be a part): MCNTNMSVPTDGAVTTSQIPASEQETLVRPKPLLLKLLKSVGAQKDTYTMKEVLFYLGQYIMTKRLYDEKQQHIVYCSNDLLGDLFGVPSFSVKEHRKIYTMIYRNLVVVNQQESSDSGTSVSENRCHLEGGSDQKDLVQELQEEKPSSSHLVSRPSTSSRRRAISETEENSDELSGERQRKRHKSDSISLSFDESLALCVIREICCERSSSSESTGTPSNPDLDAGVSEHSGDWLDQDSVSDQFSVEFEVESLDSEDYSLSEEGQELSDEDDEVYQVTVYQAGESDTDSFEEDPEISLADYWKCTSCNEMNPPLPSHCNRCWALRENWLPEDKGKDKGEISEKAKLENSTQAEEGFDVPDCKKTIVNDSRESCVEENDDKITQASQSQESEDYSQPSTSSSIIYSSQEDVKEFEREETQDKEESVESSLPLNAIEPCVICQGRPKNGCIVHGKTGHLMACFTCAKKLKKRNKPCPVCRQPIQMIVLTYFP
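Assay system: stable mammalian line carrying autodegrading MDM2–luciferase fusion reporter; amount: 2000 cells seeded into each well; buffer or medium: DMEM; benchmarks: plate control and blank wells; signal: luciferase luminescence; timing: 2 h compound exposure at 37 °C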
Starred values were filed as active, the others as inactive. Hits are enriched below; roughly 3.7% of the tested compounds scored in any of these assays.

For Cc1ccc(NC(=O)C(=O)NCC2CCCO2)cc1 (stereo unspecified) the results were KCC2 mod -0.28, ROMK primary 0.37, Calpain2 inh -1, PKD1 kinase inh 8, Arbovirus anti 6 and Mdm2 ligase inh -27.
For CC(C)(C)NC(NC(=O)Cc1ccccc1)C(Cl)(Cl)Cl (stereo unspecified) the results were Calpain2 inh -13, PKD1 kinase inh -12, Arbovirus anti 2 and Mdm2 ligase inh -4.
Screening O=C(c1ccc(Cl)cc1Cl)N1CCSCC1 returned KCC2 mod 0.59, ROMK primary 0.064, Calpain2 inh -4 and Mdm2 ligase inh -6.
For CCC(C(=O)OCC(=O)Nc1ccc(SC(F)F)cc1)c1ccccc1 (stereo unspecified) the results were KCC2 mod 0.32, Calpain2 inh 51*, PKD1 kinase inh -14, Arbovirus anti -25 and Mdm2 ligase inh -11.
Screening COc1cc(C(C[N+](=O)[O-])c2c(-c3ccccc3)cc3ccccn23)cc(OC)c1OC (stereo unspecified) returned KCC2 mod -0.0097, ROMK primary -1.4, Calpain2 inh -152, PKD1 kinase inh -3 and Arbovirus anti -33.
For CS(=O)(=O)c1nc(-c2cccs2)cc(C(F)(F)F)n1 the results were ROMK primary -4.3*, Calpain2 inh -3, PKD1 kinase inh 3, Arbovirus anti -26 and Mdm2 ligase inh 25.
S=c1[nH]cnc2scc(-c3ccccc3)c12 was read as KCC2 mod 62*, ROMK primary 6.1*, Calpain2 inh 27, PKD1 kinase inh -5, Arbovirus anti 0 and Mdm2 ligase inh -14.
COc1ccc(C2NC(c3ccc(OC)cc3OC)C(C)C(=O)C2C)c(OC)c1 (stereo unspecified) was read as KCC2 mod -0.25, ROMK primary -1.2, Calpain2 inh -29, PKD1 kinase inh -2, Arbovirus anti 4 and Mdm2 ligase inh 11.
Screening COc1cc2c(cc1OC)C(c1ccccc1)CC2=O (stereo unspecified) returned KCC2 mod 0.12, ROMK primary -0.12, Calpain2 inh -6 and Mdm2 ligase inh -21.
Cc1cccc(C(=O)NNC(=O)c2ccc(Br)cc2)c1 was read as Calpain2 inh -24, PKD1 kinase inh 0, Arbovirus anti -1 and Mdm2 ligase inh 0.
For CCCn1nnc(NC(=S)NC(=O)Cc2ccccc2)n1 the results were ROMK primary 0.72, Calpain2 inh -25, PKD1 kinase inh 1, Arbovirus anti -2 and Mdm2 ligase inh -3.
For N#Cc1cnn2c(-c3ccc(Cl)cc3Cl)ccnc12 the results were KCC2 mod -0.052, ROMK primary -0.69, Calpain2 inh -393, PKD1 kinase inh -6, Arbovirus anti -7 and Mdm2 ligase inh -10.
COc1ccc(NC(=O)/C(C#N)=C\c2ccc(OCc3ccc(C(=O)O)cc3)c(OC)c2)cc1 was read as ROMK primary -1.6, Calpain2 inh -63, PKD1 kinase inh -10, Arbovirus anti -11 and Mdm2 ligase inh 30*.
COCCn1c(C)cc(C(=O)CSc2cc(C)c3ccccc3n2)c1C was read as KCC2 mod 0.14, Calpain2 inh 30, PKD1 kinase inh -6, Arbovirus anti 31* and Mdm2 ligase inh -3.
Screening COc1ccc(Nc2c(-c3ccc(OC)cc3)nc3cnccn23)cc1 returned KCC2 mod -0.37, ROMK primary -0.051, Calpain2 inh -1, PKD1 kinase inh 0, Arbovirus anti 3 and Mdm2 ligase inh 5.
O=c1[nH]c(CNCc2cccnc2)nc2ccccc12 was read as KCC2 mod -0.95, ROMK primary -0.11, Calpain2 inh -26, PKD1 kinase inh 2, Arbovirus anti 1 and Mdm2 ligase inh -5.
`CCCCn1c(NS(=O)(=O)c2ccccc2)c(S(=O)(=O)c2ccc(C)cc2)c2nc3ccccc3nc21` gave KCC2 mod -7.1*, Calpain2 inh -318, PKD1 kinase inh 0, Arbovirus anti -6 and Mdm2 ligase inh -20.
COC(=O)c1ccc(=O)n(-c2ccc(OC)cc2)c1 was read as KCC2 mod 8.2*, ROMK primary -0.23, Calpain2 inh -73, PKD1 kinase inh 4, Arbovirus anti 2 and Mdm2 ligase inh -34.
